Apaf-1 inh = inhibitors of human Apaf-1 apoptosome | 0.71% of 330,000 active | reconstituted apoptosome caspase-3 activity, DEVD-Rh110 fluorescence | O14727 | inhibition, % at 20 µM; active = inhibition of at least 40% at 20 µM;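 note: plate controls were DMSO wells for no effect and DEVD-CHO caspase inhibitor wells for full effect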
Target sequence (O14727 whole entry, looked up): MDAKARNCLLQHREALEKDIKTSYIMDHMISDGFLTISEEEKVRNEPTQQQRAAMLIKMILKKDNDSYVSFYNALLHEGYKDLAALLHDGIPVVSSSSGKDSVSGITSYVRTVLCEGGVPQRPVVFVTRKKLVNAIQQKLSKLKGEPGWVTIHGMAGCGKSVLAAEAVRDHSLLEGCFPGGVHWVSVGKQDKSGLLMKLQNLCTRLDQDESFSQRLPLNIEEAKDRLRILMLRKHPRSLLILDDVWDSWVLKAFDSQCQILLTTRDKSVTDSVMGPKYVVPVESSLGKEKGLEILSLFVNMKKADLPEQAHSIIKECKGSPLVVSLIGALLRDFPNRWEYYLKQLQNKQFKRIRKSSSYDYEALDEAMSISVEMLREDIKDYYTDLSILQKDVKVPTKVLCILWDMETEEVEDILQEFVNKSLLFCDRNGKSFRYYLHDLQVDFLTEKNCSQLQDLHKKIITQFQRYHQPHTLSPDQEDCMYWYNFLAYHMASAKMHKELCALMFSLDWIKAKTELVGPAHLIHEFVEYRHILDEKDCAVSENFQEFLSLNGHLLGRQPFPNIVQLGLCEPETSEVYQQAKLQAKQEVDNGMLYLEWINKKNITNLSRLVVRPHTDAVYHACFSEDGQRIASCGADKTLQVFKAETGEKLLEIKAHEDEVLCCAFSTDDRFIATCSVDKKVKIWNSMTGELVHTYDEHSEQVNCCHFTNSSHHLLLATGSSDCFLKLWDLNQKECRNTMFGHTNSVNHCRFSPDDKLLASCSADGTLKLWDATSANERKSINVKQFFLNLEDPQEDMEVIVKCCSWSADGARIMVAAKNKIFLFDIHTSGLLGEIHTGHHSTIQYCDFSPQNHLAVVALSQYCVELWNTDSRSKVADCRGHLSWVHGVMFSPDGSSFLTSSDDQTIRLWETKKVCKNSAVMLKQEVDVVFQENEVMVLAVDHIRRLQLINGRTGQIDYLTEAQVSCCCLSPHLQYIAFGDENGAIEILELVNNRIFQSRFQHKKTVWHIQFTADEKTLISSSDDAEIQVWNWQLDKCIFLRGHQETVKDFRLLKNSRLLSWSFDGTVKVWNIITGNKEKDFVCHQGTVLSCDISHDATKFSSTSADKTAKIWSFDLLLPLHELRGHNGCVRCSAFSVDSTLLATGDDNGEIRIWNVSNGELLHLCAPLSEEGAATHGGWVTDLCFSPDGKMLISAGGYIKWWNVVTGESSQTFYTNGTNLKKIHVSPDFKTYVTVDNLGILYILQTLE
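Assay system: Apoptosome proteins | Medium: pH 7.5 Hepes buffer with CHAPS, BSA, DTT | Also added: Cytochrome c and DEVD-Rh110 substrate | Times: 30 min plus 50 min, RT | Detection: Rhodamine 110 fluorescence at Ex 480/Em 540 nm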
PAD4 FP inh = inhibitors of human PAD4. recombinant PAD4, RCA probe fluorescence polarization. inhibition, % at 6.36 µM. 0.41% of 330,000 active. AID 485272;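 active = percent inhibition above a cutoff equal to the mean of all tested compounds plus 3 SD, cut at about 15% in these data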;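 note: 0% = PAD4 with RCA probe and DMSO and 100% = probe without PAD4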
CTSL1 counter = counter-screen for PFM18AAP inhibitors: inhibitors of F. hepatica cathepsin L1. inhibition, % at 5.96 µM. 0.49% of 300,000 active. AID 1906. recombinant F. hepatica cathepsin L1, Z-Leu-Arg-MCA fluorescence;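 active = inhibition above the mean of all tested compounds plus 3 SD, set per screening campaign, cut at about 17% in these data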;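 note: 0% = plate median of test compound wells and 100% = 1 µM Z-Phe-Ala-diazomethylketone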
TDP2 absorb = blocks human TDP2 phosphodiesterase activity | O95551 | recombinant TDP2, T5PNP hydrolysis, p-nitrophenol absorbance 415 nm | inhibition, % at 12.8 µM | 0.34% of 370,000 active | AID 720702;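 active = inhibition above the mean of all tested compounds plus 3 SD, set per campaign, cut at about 25% in these data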;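 note: 0% = DMSO with enzyme and 100% = buffer with substrate but no TDP2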
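Test system: human TDP2 enzyme; Input: 120 nM TDP2 per well; Buffer or medium: Mg2+-containing Tris-HCl buffer, pH 7.5; Reagent: 5 mM T5PNP; Dosing: 12.8 µM single point, 1% DMSO; Incubation: reaction 2 h, 37 °C; Detection: p-Nitrophenol epi absorbance; Read-out: % inhibition relative to enzyme-containing and enzyme-free wells; Replicates: single well per compound.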
GSTO1 counter = GSTO1 inhibition, counter-screen for RBBP9 inhibitors; P78417; recombinant GSTO1, activity-based probe fluorescence polarization; inhibition, % at 5.96 µM; 1.1% of 300,000 active;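 active = inhibition above the campaign mean inhibition plus 3 SD, cut at about 35% in these data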;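 note: 0% = GSTO1-1 with DMSO and 100% = wells lacking GSTO1-1 enzyme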
Apaf-1 inh conf = confirmation of Apaf-1 inhibitors; shares compounds with Apaf-1 inh; reconstituted apoptosome, caspase-3 DEVD-Rh110 fluorescence; inhibition, % at 20 µM; 25% of 1,800 active;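 active = mean inhibition of at least 40% at 20 µM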;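 note: plate controls were DMSO wells for no effect and DEVD-CHO caspase inhibitor control wells for full effect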
Rh110 quench = interferes with Rh110 fluorescence, flagging false Apaf-1 inhibitors; 1,800 tested, under 10 active; Rh110 fluorescence interference, quenched caspase reaction; AID 504615; activation (fluorescence interference), % at 20 µM; shares compounds with Apaf-1 inh;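 active = signal rise of 40% or more at 20 µM, treated as a fluorescence artifact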
Fluor interf inh = shows fluorescence interference in the Apaf-1 inhibitor assay format. shares compounds with Apaf-1 inh. fluorescence interference counterscreen, Apaf-1 assay format. IC50, µM. 460 tested, under 10 active. AID 588538; call rule not given here
TDP2 inh conf = confirmation of human TDP2 inhibitors | 22% of 1,100 active | recombinant human TDP2, absorbance read-out | inhibition, % at 12.8 µM | AID 743263 | shares compounds with TDP2 absorb; in the data active = inhibition above about 25%;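 note: 0% = vehicle with enzyme and 100% = no enzyme buffer only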
Numbers without * were called inactive; nt = not tested or not shown. Hits are enriched below; roughly 1.8% of the tested compounds scored in any of these assays.

SMILES	Apaf-1 inh	PAD4 FP inh	CTSL1 counter	TDP2 absorb	GSTO1 counter	Apaf-1 inh conf	Rh110 quench	others
[O-]/C(=C(\C(=S)Nc1cccc2ccccc12)[n+]1ccccc1)c1ccc(Cl)s1	47.0*	-3.4	1.1	3.4	0.3	15.2	-1.7
O=C(OCCCN1CCC2(CCCCC2)C1=O)c1ccccc1	nt	nt	nt	-5.2	nt	nt	nt
COc1ccc(Cn2c(N)c(C#N)c3nc4ccccc4nc32)cc1	50.4*	-16.3	0.0	36.6*	38.6*	12.2	0.0	TDP2 inh conf=-1.0
CC[C@@H](C)[C@@H]1CN([C@@H](C)CN2CCC[C@H]2CN2C(N)=NC[C@H]2CC(C)C)C(=N)N1CCCC1CCCC1	33.5	-4.0	nt	-1.5	nt	nt	nt
O=S1(=O)N[C@@H](Cc2ccccc2)COc2cccc(NCCCN3CCOCC3)c21	nt	nt	nt	11.8	nt	nt	nt
Cn1cccc1CC(=O)N/N=C/C(Cl)=C/c1ccccc1	4.5	-9.6	1.4	-10.9	-6.2	nt	nt
Cc1cccnc1NC(=O)c1ccc(OCC2CCCO2)cc1 (stereo not given)	54.3*	1.0	nt	5.4	nt	34.3	5.8
COC(=O)[C@]12C[C@H](CC(=O)N3CCOCC3)C(=O)N(Cc3ccco3)C1=C[C@H](C1CCCC1)O[C@@H]2C	nt	nt	nt	-7.7	nt	nt	nt
CCCC[C@H]1C2CC(OC(=O)Nc3cccc(Cl)c3)C(C2)[C@H]2CCCCN21 (stereo not given in full)	nt	nt	nt	2.8	nt	nt	nt
COc1ccc([C@H](C#Cc2ccccc2)CC(=O)O)cc1OC1CCCC1	nt	nt	nt	7.5	nt	nt	nt
CC1=NN(c2ccc(S(=O)(=O)O)cc2C)C(=O)C1	50.5*	-15.2	1.0	33.9*	23.9	19.3	14.1	TDP2 inh conf=37.6*
NC1=NC[C@@H](CC2CCCCC2)N1CCc1cc(C(F)(F)F)cc(C(F)(F)F)c1	78.7*	-6.1	nt	nt	nt	50.5*	28.7	Fluor interf inh=>100
CN1[C@@H](Cc2ccccc2)COc2cccc(N3CCCC3)c2S1(=O)=O	nt	nt	nt	-4.3	nt	nt	nt
COC1=C(Nc2ccc(C)cc2)C(=O)c2ccccc2C1=O	61.5*	-8.5	-5.8	55.0*	32.4	10.9	0.5	TDP2 inh conf=15.6
CCCCCn1c(N2CCC(Cc3ccccc3)CC2)nc2c1c(=O)[nH]c(=O)n2C	45.8*	-0.5	0.8	nt	-2.1	31.5	10.7
COc1ccc(C[C@H]2CN3C(=NC[C@@H]3Cc3ccccc3)N2CCNC(=O)c2ccc(C)c(Br)c2)cc1	64.9*	5.6	2.8	nt	4.6	34.5	-17.4
CCCC(=O)N(Cc1cc(=O)[nH]c2ccccc12)c1ccccc1OC	11.9	-6.5	3.5	6.9	-4.3	nt	nt
CCNc1nc(NCC)n2c(SCC(=O)Nc3ccc(OC)c(OC)c3)nnc2n1	-3.7	-0.8	-2.1	-18.6	-3.6	nt	nt
O=C1CCc2cc(S(=O)(=O)N3CCN(c4ccccc4Cl)CC3)ccc2N1	nt	nt	nt	5.7	nt	nt	nt
N#Cc1nc(-c2ccco2)oc1N1CCc2ccccc2C1	51.7*	-3.9	0.0	-20.5	-6.9	24.7	21.3
COc1cc(NC2CCCCC2O)c2nc(-c3ccc(Cl)cc3)ccc2c1 (stereo not given)	55.3*	10.8	3.9	32.7*	52.3*	22.4	18.7	TDP2 inh conf=-2.1
COCCn1c(N)c(C#N)c2nc3ccccc3nc21	51.7*	-5.8	-0.5	29.9*	27.1	14.8	4.7	TDP2 inh conf=15.5
COc1cccc(N(CC(=O)NC2CCCCC2)C(=O)c2snc(C(N)=O)c2N)c1	-3.9	-3.5	-1.2	-12.2	-6.4	nt	nt
Cc1ccc(NC2=C(NC(=O)c3ccccc3)C(=O)c3ccccc3C2=O)cc1Cl	67.3*	2.8	1.7	29.3*	61.8*	64.4*	6.7	Fluor interf inh=>100;TDP2 inh conf=16.8
CN1CCN(S(=O)(=O)c2cccc(C(=O)Oc3ccc(C(C)(C)C)cc3)c2)CC1	40.0	-2.5	6.6	0.6	6.7	14.9	5.8
